Measured values: ChEMBL document CHEMBL4406880, “Design, synthesis, and bioactivity of dihydropyrimidine derivatives as kinesin spindle protein inhibitors” (Bioorg Med Chem, 2019)

Assays:
Format in all cases: functional
TK-10 [1] = test: Growth inhibition of human TK10 cells assessed as cell viability at 0.001 uM incubated for 48 hrs by sulforhodamine B assay relative to control; details: TK-10, 48 h, read-out: Activity
HT-29 [2] = test: Growth inhibition of human HT-29 cells assessed as cell viability at 0.1 uM incubated for 48 hrs by sulforhodamine B assay; details: HT-29, 48 h, read-out: Activity
UO-31 = test: Growth inhibition of human UO31 cells assessed as cell viability at 1 uM incubated for 48 hrs by sulforhodamine B assay; details: UO-31, 48 h, read-out: Activity
SN12C = test: Growth inhibition of human SN12C cells incubated for 48 hrs by sulforhodamine B assay
Procedure, shortened: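 NCI-60 five-dose assay, SRB end-point, same culture conditions. Compound is tested at tenfold dilutions of 0.01, 0.1, 1, 10 and 100 µM for 48 h at 37 °C, with DMSO/PBS vehicle controls. Percentage growth at each concentration is taken against untreated cells and a time-zero plate. GI50 is 50% net growth decrease, TGI is total growth inhibition, and LC50 is 50% loss of initial cells.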

SK-MEL-28 = test: Growth inhibition of human SK-MEL-28 cells assessed as cell viability at 0.1 uM incubated for 48 hrs by sulforhodamine B assay; details: SK-MEL-28, 48 h, read-out: Activity
BT-549 = test: Growth inhibition of human BT549 cells assessed as cell viability at 0.001 uM incubated for 48 hrs by sulforhodamine B assay relative to control; details: BT-549, 48 h, read-out: Activity
HT-29 [3] = test: Growth inhibition of human HT-29 cells incubated for 48 hrs by sulforhodamine B assay; details: HT-29, 48 h
Procedure, shortened: (§1)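 NCI-60 five-dose SRB assay in RPMI 1640 with 5% FBS, 37 °C, 5% CO2. Compound given at five tenfold dilutions, 0.01–100 µM, for 48 h. Adherent cells fixed with TCA, suspension cells with 16% final TCA. Bound SRB read at 515 nm and growth calculated against time-zero and untreated controls. GI50 taken from dose–response curves as the concentration giving a 50% decrease in net cell growth.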

CAKI-1 = test: Growth inhibition of human Caki1 cells assessed as cell viability at 0.1 uM incubated for 48 hrs by sulforhodamine B assay; details: CAKI-1, 48 h, read-out: Activity
K562 = test: Growth inhibition of human K562 cells assessed as cell viability at 1 uM incubated for 48 hrs by sulforhodamine B assay; details: K562, 48 h, read-out: Activity
MDA-MB-231 [4] = test: Growth inhibition of human MDA-MB-231 cells assessed as cell viability at 0.001 uM incubated for 48 hrs by sulforhodamine B assay relative to control; details: MDA-MB-231, 48 h, read-out: Activity
HCC 2998 = test: Growth inhibition of human HCC2998 cells assessed as cell viability at 100 uM incubated for 48 hrs by sulforhodamine B assay; details: HCC 2998, 48 h, read-out: Activity
NCI-H226 = test: Growth inhibition of human NCI-H226 cells assessed as cell viability at 1 uM incubated for 48 hrs by sulforhodamine B assay; details: NCI-H226, 48 h, read-out: Activity
NCI-H522 = test: Growth inhibition of human NCI-H522 cells assessed as cell viability at 0.001 uM incubated for 48 hrs by sulforhodamine B assay relative to control; details: NCI-H522, 48 h, read-out: Activity
MCF7 = test: Growth inhibition of human MCF7 cells assessed as cell viability at 1 uM incubated for 48 hrs by sulforhodamine B assay; details: MCF7, 48 h, read-out: Activity
U-251 = test: Growth inhibition of human U251 cells assessed as cell viability at 1 uM incubated for 48 hrs by sulforhodamine B assay; details: U-251, 48 h, read-out: Activity
MDA-MB-231 [5] = test: Growth inhibition of human MDA-MB-231 cells incubated for 48 hrs by sulforhodamine B assay; details: MDA-MB-231, 48 h; procedure, shortened: as §1
NCI-H460 = test: Growth inhibition of human NCI-H460 cells assessed as cell viability at 0.001 uM incubated for 48 hrs by sulforhodamine B assay relative to control; details: NCI-H460, 48 h, read-out: Activity
786-0 = test: Growth inhibition of human 786-0 cells assessed as cell viability at 0.1 uM incubated for 48 hrs by sulforhodamine B assay; details: 786-0, 48 h, read-out: Activity
Procedure, shortened: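 NCI-60 five-dose mode: five tenfold dilutions (0.01, 0.1, 1, 10, 100 µM) are applied for 48 h to cells in RPMI 1640 with 5% FBS at 37 °C. Endpoint is TCA fixation with sulforhodamine B read at 515 nm. % growth comes from the 0 h and control absorbances. GI50 is the concentration giving a 50% reduction in net cell growth.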

NCI-H23 = test: Growth inhibition of human NCI-H23 cells assessed as cell viability at 100 uM incubated for 48 hrs by sulforhodamine B assay; details: NCI-H23, 48 h, read-out: Activity
MDA-MB-435 = test: Growth inhibition of human MDA-MB-435 cells assessed as cell viability at 100 uM incubated for 48 hrs by sulforhodamine B assay; details: MDA-MB-435, 48 h, read-out: Activity
TK-10 [6] = test: Growth inhibition of human TK10 cells incubated for 48 hrs by sulforhodamine B assay; details: TK-10, 48 h
Procedure, shortened: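 NCI-60 five-dose SRB assay. Cells were exposed for 48 h to tenfold dilutions of 0.01, 0.1, 1, 10 and 100 µM, in RPMI 1640 with 5% FBS. Plates fixed with TCA at the time of drug addition served as the time-zero reference. GI50 is the concentration giving a 50% reduction in net growth. TGI is total growth inhibition. LC50 is a net 50% loss of the initial cells.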

LOX IMVI = test: Growth inhibition of human LOXIMVI cells incubated for 48 hrs by sulforhodamine B assay; procedure, shortened: as §1
EKVX = test: Growth inhibition of human EKVX cells assessed as cell viability at 0.001 uM incubated for 48 hrs by sulforhodamine B assay relative to control; details: read-out: Activity
[7] = read-out: LC50 (the source's name)
[8] = read-out: pLC50 (the source's name) (converted)

## CC1=C(C(=O)OCc2ccccc2)C(c2ccc3c(c2)OCO3)n2c(nc3ccccc32)N1 (racemic)
TK-10 [1]
  viability at 0.001 µM: 92%
HT-29 [2]
  viability at 0.1 µM: 99%
UO-31
  viability at 1 µM: 38%
SN12C; [7]
  CC50: > 100 µM
SN12C; read-out: TGI
  TGI: > 100 µM
SN12C; [8]
  CC50: > 100 µM
SN12C; read-out: pTGI
  TGI: > 100 µM
SK-MEL-28
  viability at 0.1 µM: 93%
BT-549
  viability at 0.001 µM: 95%
HT-29 [3]; read-out: GI50
  GI50: 0.34 µM
HT-29 [3]; read-out: LC50
  LC50 (50% net cell kill): > 100 µM
HT-29 [3]; read-out: TGI
  TGI: > 100 µM
HT-29 [3]; read-out: pGI50 (converted)
  GI50: 0.347 µM
HT-29 [3]; read-out: pLC50 (converted)
  LC50 (50% net cell kill): > 100 µM
HT-29 [3]; read-out: pTGI
  TGI: > 100 µM
CAKI-1
  viability at 0.1 µM: 74%
K562
  viability at 1 µM: 23%
MDA-MB-231 [4]
  viability at 0.001 µM: 97%
HCC 2998
  viability at 100 µM: 46%
NCI-H226
  viability at 1 µM: 66%
NCI-H522
  viability at 0.001 µM: 78%
MCF7
  viability at 1 µM: 14%
U-251
  viability at 1 µM: 26%
MDA-MB-231 [5]; read-out: GI50
  GI50: 85.7 µM
MDA-MB-231 [5]; [7]
  CC50: > 100 µM
MDA-MB-231 [5]; read-out: TGI
  TGI: > 100 µM
MDA-MB-231 [5]; read-out: pGI50 (converted)
  GI50: 85.1 µM
MDA-MB-231 [5]; [8]
  CC50: > 100 µM
MDA-MB-231 [5]; read-out: pTGI
  TGI: > 100 µM
NCI-H460
  viability at 0.001 µM: 98%
786-0
  viability at 0.1 µM: 97%
NCI-H23
  viability at 100 µM: 44%
MDA-MB-435
  viability at 100 µM: -7%
TK-10 [6]; read-out: GI50
  GI50: > 100 µM
TK-10 [6]; [7]
  CC50: > 100 µM
TK-10 [6]; read-out: TGI
  TGI: > 100 µM
TK-10 [6]; read-out: pGI50 (converted)
  GI50: > 100 µM
TK-10 [6]; [8]
  CC50: > 100 µM
TK-10 [6]; read-out: pTGI
  TGI: > 100 µM
LOX IMVI; read-out: GI50
  GI50: 0.55 µM
LOX IMVI; read-out: LC50
  LC50: > 100 µM
LOX IMVI; read-out: TGI
  TGI: > 100 µM
LOX IMVI; read-out: pGI50 (converted)
  GI50: 0.55 µM
LOX IMVI; read-out: pLC50 (converted)
  LC50: > 100 µM
LOX IMVI; read-out: pTGI
  TGI: > 100 µM
EKVX
  viability at 0.001 µM: 91%
